{"data": "Assay results collected from several papers", "target": "Casein kinase I isoform gamma-3 (CSNK1G3, Homo sapiens, UniProt Q9Y6M4)", "note": "Lines come from different studies, so protocols differ."}
{"SMILES": "CCCCC(=O)Nc1ccc(-c2ccc3ncn(CCC)c(=O)c3c2)cn1", "test": "binding, competition with immobilised ligand", "setting": "0.5 µM", "measurement": "remaining binding", "value": "85%"}
{"SMILES": "COc1ccc2[nH]c3c4[nH]c5ccc(OC)cc5c4c4c(c3c2c1)C(=O)NC4=O", "test": "binding", "setting": "1 µM", "measurement": "remaining binding", "value": "100%"}
{"SMILES": "N#Cc1ccc2nc(Nc3ccc(N4CCOCC4)c(Cl)c3)[nH]c2c1", "test": "thermal stability, DSF", "setting": "30 µM", "measurement": "ΔTm", "value": "3.3 °C"}
{"SMILES": "Cc1cc(O)c(-c2ccc([C@@H](C)CN(C)C)cc2)c2c1[nH]c(=O)c1sccc12", "test": "enzyme activity, inhibitor", "setting": "0.1 µM", "measurement": "inhibition", "value": "-4.11%"}
{"SMILES": "C=CC(=O)N1CCC([C@@H]2CCNc3c(C(N)=O)c(-c4ccc(Oc5ccccc5)cc4)nn32)CC1", "test": "enzyme activity, inhibitor", "setting": "1 µM", "measurement": "inhibition", "value": "0%"}
{"SMILES": "Cc1ccc(NC(=O)c2ccnc(C(F)(F)F)c2)cc1-c1cc(OCCO)nc(N2CCOCC2)c1", "test": "binding", "setting": "1 µM", "measurement": "remaining binding", "value": "100%"}
{"SMILES": "CO[C@@H]1[C@H](N(C)C(=O)c2ccccc2)C[C@H]2O[C@]1(C)n1c3ccccc3c3c4c(c5c6ccccc6n2c5c31)C(=O)NC4", "test": "enzyme activity, inhibitor", "setting": "1 µM", "measurement": "inhibition", "value": "0%"}
{"SMILES": "C1=C/COCc2cc(ccc2OCCN2CCCC2)Nc2nccc(n2)-c2cccc(c2)COC/1", "test": "cell-free assay", "setting": "0.1 µM", "measurement": "remaining signal", "value": "100%"}
